34 compounds from ChEMBL document CHEMBL3244303, “Synthesis of spiro[isobenzofuran-1(3H),4'-piperidines] as potential central nervous system agents. 5. Conformationally mobile analogues derived by furan ring opening” (J Med Chem, 1979) can be followed below.

The first experiment concerns Mus musculus. The experiment in a line: Antidepressant activity in ip dosed CD1 mouse assessed as inhibition of tetrabenazine methanesulfonate-induced reserpine like behavior administered 30 mins before tetrabenazine methanesulfonate challenge measured after 30 mins. Format: functional. The procedure, abridged: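 Male CD-1 mice, groups of five, given test compound ip; tetrabenazine methanesulfonate 40 mg/kg ip 30 min later; after a further 30 min mice placed in individual containers and ptosis scored on a three-point scale (eyes closed = 2).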
In the case of `Br.CN1CCC(c2ccccc2Cc2ccc(F)cc2)CC1`, the median effective dose (ED50) came to 4.9 mg/kg. Take `Br.COc1ccc(Cc2ccccc2C2CCN(C)CC2)cc1`: the ED50 was over 20 mg/kg. For `CN1CCC(c2ccccc2Cc2ccc(O)cc2)CC1`, the ED50 is over 20 mg/kg.

As to `Br.c1ccc(CCN2CCC(c3ccccc3Cc3ccccc3)CC2)cc1`, the ED50 came to 10.8 mg/kg. Still for that read-out and setting: to `Br.Fc1ccc(Cc2ccccc2C2CCNCC2)cc1` belongs 1.5 mg/kg. In the case of `COc1ccc(Cc2ccccc2C2CCNCC2)cc1.Cl`, the ED50 was found to be 7.1 mg/kg. For `Oc1ccc(Cc2ccccc2C2CCNCC2)cc1`, the ED50 is 1.2 mg/kg. As to `ON1CCC(c2ccccc2Cc2ccccc2)CC1`, the ED50 was determined as 7.3 mg/kg. Take `O=C(Oc1ccccc1)N1CCC(c2ccccc2Cc2ccccc2)CC1`: the 50% effective dose (ED50) was over 20 mg/kg. Same read-out and setting: with `CN1CCC(O)(c2ccccc2Cc2ccccc2)CC1` the figure was 18 mg/kg; with `CN1CCC(O)(c2cccc(Cc3ccccc3)c2)CC1`, over 20 mg/kg. Regarding `CN1CCC(O)(c2ccc(Cc3ccccc3)cc2)CC1`, the ED50 was over 20 mg/kg. Still for that read-out and setting: to `COc1ccc(Cc2ccccc2C2(O)CCN(C)CC2)cc1` belongs over 20 mg/kg; to `Cl.OC1(c2ccccc2Cc2ccccc2)CCN(Cc2ccccc2)CC1`, over 20 mg/kg.

For the compound `OC1(c2ccccc2Cc2ccccc2)CCN(CCc2ccccc2)CC1`, the ED50 is over 20 mg/kg. On to `CC(=O)OC1(c2ccccc2Cc2ccccc2)CCN(C)CC1.Cl`, for which the ED50 is over 20 mg/kg.

`CC(=O)OC1(c2cccc(Cc3ccccc3)c2)CCN(C)CC1.Cl`: the ED50 was over 20 mg/kg. Turning to `CC(=O)OC1(c2ccccc2Cc2ccccc2)CCN(Cc2ccccc2)CC1.Cl`, the ED50 was over 20 mg/kg.

In the case of `COC1(c2ccccc2Cc2ccccc2)CCN(C)CC1.Cl`, the ED50 is over 20 mg/kg.

For the compound `COC1(c2ccccc2Cc2ccccc2)CCNCC1`, the ED50 worked out at 7.8 mg/kg.

Consider `Br.CN1CC=C(c2cccc(Cc3ccccc3)c2)CC1`, for which the ED50 was over 20 mg/kg.

Turning to `Br.CN1CC=C(c2ccc(Cc3ccccc3)cc2)CC1`, the ED50 was over 20 mg/kg. Turning to `Br.COc1ccc(Cc2ccccc2C2=CCN(C)CC2)cc1`, the ED50 was over 20 mg/kg. For the compound `C1=C(c2ccccc2Cc2ccccc2)CCN(Cc2ccccc2)C1.Cl`, the ED50 was over 20 mg/kg. `C1=C(c2ccccc2Cc2ccccc2)CCN(CCc2ccccc2)C1`: the ED50 was over 20 mg/kg.

With `Cl.c1ccc(COC2(c3ccccc3)CCNCC2)cc1`, the ED50 came to 10.1 mg/kg. `Cl.c1ccc(COC2(c3ccccc3)CCN(CC3CC3)CC2)cc1`: the ED50 was 6.3 mg/kg. For `CCOC(=O)N1CCC(OCc2ccccc2)(c2ccccc2)CC1`, the ED50 was over 20 mg/kg. With `CN1CCC(OCc2ccccc2)(c2ccccc2)CC1.Cl`, the ED50 came out at 6.2 mg/kg. In the case of `c1ccc(CCN2CCC(OCc3ccccc3)(c3ccccc3)CC2)cc1`, the ED50 was over 20 mg/kg.

On to `CN(C)CCC=C1c2ccccc2CCc2ccccc21` [AMITRIPTYLINE], for which the ED50 came to 1.9 mg/kg. Consider `CNCCCN1c2ccccc2CCc2ccccc21` [DESIPRAMINE], for which the ED50 was determined as 0.8 mg/kg. On to `CN(C)CCCN1c2ccccc2CCc2ccccc21` [IMIPRAMINE], for which the ED50 amounted to 1.3 mg/kg.

For a further experiment, the target named is Transporter (Rattus norvegicus, UniProt Q63380). The experiment in a line: Inhibition of NET-mediated norepinephrine uptake in rat brain synaptosomes. Format: subcellular.
Sequence of Transporter (Q63380 whole entry): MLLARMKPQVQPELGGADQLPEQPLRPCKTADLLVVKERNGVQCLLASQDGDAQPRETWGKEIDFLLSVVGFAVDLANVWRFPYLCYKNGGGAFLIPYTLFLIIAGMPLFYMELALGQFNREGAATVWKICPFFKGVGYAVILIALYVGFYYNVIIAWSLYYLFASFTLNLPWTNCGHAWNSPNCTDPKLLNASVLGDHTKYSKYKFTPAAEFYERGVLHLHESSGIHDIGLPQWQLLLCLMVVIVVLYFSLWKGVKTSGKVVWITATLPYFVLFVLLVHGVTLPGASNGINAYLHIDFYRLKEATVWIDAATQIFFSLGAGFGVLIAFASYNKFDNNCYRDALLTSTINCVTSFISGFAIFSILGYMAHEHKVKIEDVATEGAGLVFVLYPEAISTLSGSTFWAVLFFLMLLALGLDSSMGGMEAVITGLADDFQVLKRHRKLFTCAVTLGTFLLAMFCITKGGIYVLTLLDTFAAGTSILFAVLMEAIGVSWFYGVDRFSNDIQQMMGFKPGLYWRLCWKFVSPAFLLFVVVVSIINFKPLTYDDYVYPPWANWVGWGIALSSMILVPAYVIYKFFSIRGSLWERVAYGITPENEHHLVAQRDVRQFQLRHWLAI
`c1ccc(C2OC3(CCNCC3)c3ccccc32)cc1` (centres undefined) yielded an IC50 of 10 nM.

As usually defined, the ED50 is the dose that gives a 50% effect, or the effect in half of the subjects. As a reminder, the IC50 is the midpoint of a concentration-inhibition curve.
